Results on 16 compounds are retold here after ChEMBL document CHEMBL1275302, “Synthesis and in vitro antiproliferative activity of 5-alkyl-12(H)-quino[3,4-b] [1,4]benzothiazinium salts” (Eur J Med Chem, 2010).

Common to all, as to type: functional, cell-based
Assay [1] has as its system HCT-116. The experiment in a line: Antiproliferative activity against human HCT116 cells at 0.1 to 100 ug/ml after 24 hrs by MTS assay. In a few lines:
(§1)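 Cells kept at 37 °C, 5% CO2; seeded 1 × 10⁴ cells/well in D-MEM with 12% FCS, streptomycin and penicillin. After 24 h (about 80% confluent), aqueous stocks (DMSO added if needed) diluted in medium and added at various concentrations, 12 or 24 h incubation. Cells washed in PBS, resuspended in Phenol Red-free DMEM with MTS; formazan absorbance read. Survival as % of control; mean ± SD of three experiments; IC50 determined.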
A general note: Tetrazolium assays rely on reduction of a dye to a coloured formazan, in cell work by metabolically active cells.

In assay [2] the test system is Lewis lung carcinoma cell line. The experiment in a line: Antiproliferative activity against mouse LLC cells at 0.1 to 100 ug/ml after 24 hrs by MTS assay. In a few lines:
as §1

Assay [3] concerns HCT-116. Nature of the assay: Antiproliferative activity against human HCT116 cells after 24 hrs by MTS assay. As to conditions: HCT-116, 24 h. In a few lines: as §1
Assay [4] relates to Lewis lung carcinoma cell line. The experiment in a line: Antiproliferative activity against mouse LLC cells after 24 hrs by MTS assay. In a few lines:
as §1

The structures appear in SMILES notation. In brackets after ≈: the same amount, converted by molar mass. Activity calls are given as the source filed them. No cut-off for these calls is given here.

As to `C[n+]1cc2c(c3ccccc31)Nc1c(N)cccc1S2`, the outcome (in the assay on HCT-116 [1]; in assay [2]) was inactive.

With `C[n+]1cc2c(c3ccccc31)Nc1ccccc1S2.[Cl-]`, the half-inhibitory concentration (IC50) worked out at 7.8 µg/mL in the assay with HCT-116 [3] and 2.3 µg/mL in assay [4].

For `CCCC[n+]1cc2c(c3ccccc31)Nc1ccccc1S2.[Br-]`, the results for the IC50 (in the assay with HCT-116 [3]; in assay [4]) were 14.4 µg/mL and 14 µg/mL, respectively.

For the compound `C[n+]1cc2c(c3ccccc31)Nc1cc(N)ccc1S2.[Cl-]`, the values for the IC50 (in the assay with HCT-116 [3]; in assay [4]) were 2.2 µg/mL and 4.7 µg/mL, respectively.

Regarding `C[n+]1cc2c(c3ccccc31)Nc1ccc(F)cc1S2.[Cl-]`, the IC50 came out at 6.7 µg/mL in the assay with HCT-116 [3] and 6.4 µg/mL in assay [4].

As to `C[n+]1cc2c(c3ccccc31)Nc1ccc(O)cc1S2.[Cl-]`, the values for the 50% inhibitory concentration (IC50) (with HCT-116 [3]; in assay [4]) were 6.7 µg/mL and 7.2 µg/mL, respectively.

For `C[n+]1cc2c(c3ccccc31)Nc1ccc(Br)cc1S2.[Cl-]`, the IC50 was found to be 6.9 µg/mL with HCT-116 [3] and 6.5 µg/mL in assay [4].

For the compound `COc1cccc2c1C(=O)c1c(O)c3c(c(O)c1C2=O)C[C@@](O)(C(=O)CO)C[C@@H]3O[C@H]1C[C@H](N)[C@H](O)[C@H](C)O1` [DOXORUBICIN], the IC50 in the assay with HCT-116 [3] was 3.3 µg/mL (≈ 6.07 µM); in assay [4], 3.7 µg/mL (≈ 6.81 µM).

Take `Cc1cccc2c1Nc1c(c[n+](C)c3ccccc13)S2`: the result (with HCT-116 [1]; in assay [2]) was inactive.

Turning to `C[n+]1cc2c(c3ccccc31)Nc1ccc(N)cc1S2.[Cl-]`, the half-maximal inhibitory concentration (IC50) worked out at 5.1 µg/mL with HCT-116 [3] and 8.9 µg/mL in assay [4].

For the compound `Cc1ccc2c(c1)Sc1c[n+](C)c3ccccc3c1N2.[Cl-]`, the figures for the IC50 (in the assay on HCT-116 [3]; in assay [4]) were 4.4 µg/mL and 8.8 µg/mL, respectively.

`C[n+]1cc2c(c3ccccc31)Nc1cccnc1S2.[Cl-]`: the results for the IC50 (in the assay with HCT-116 [3]; in assay [4]) were 17.2 µg/mL and 13.2 µg/mL, respectively.

In the case of `C[n+]1cc2c(c3ccccc31)Nc1cc(O)ccc1S2.[Cl-]`, the IC50 came to 7.6 µg/mL in the assay on HCT-116 [3] and 5.7 µg/mL in assay [4].

As to `C[n+]1cc2c(c3ccccc31)Nc1ccc(Cl)cc1S2.[Cl-]`, the values for the IC50 (in the assay on HCT-116 [3]; in assay [4]) were 7.4 µg/mL and 5.4 µg/mL, respectively.

For `CCCCCCCCCC[n+]1cc2c(c3ccccc31)Nc1ccccc1S2.[Br-]`, the IC50 turned out to be 19.6 µg/mL in the assay on HCT-116 [3] and 17.1 µg/mL in assay [4].

Consider `C[n+]1cc2c(c3ccccc31)Nc1c(O)cccc1S2`, for which the result (in the assay on HCT-116 [1]; in assay [2]) was inactive.

One may read the IC50 as the concentration at which inhibition is half-maximal. A higher IC50 goes with a need for much substance.
